Consider 20 sequences from the EternaBench riboswitch data.

One may read the apparent Kd as the concentration giving half-maximal binding under the conditions of the assay.

In the series the test system is MS2 coat protein. Kind of series: apparent Kd, MS2 coat protein; higher = weaker binding; RNA-MaP array; FMN 200 µM where present. Summed up: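 Apparent Kd: the median of filtered binding-curve fits from single clusters. Designs were transcribed on Illumina sequencing-chip clusters by stalled E. coli RNA polymerase and titrated with SNAP-549-labelled MS2 coat protein from 0.7 or 1.5 nM, doubling to 3 µM, in 100 mM Tris-HCl pH 7.5, 80 mM KCl, 4 mM MgCl2, BSA, DTT, yeast tRNA and Tween-20. Each series ran without and then with constant ligand, and green signal was normalised to red-channel RNA signal and control-cluster median Fmax.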

[1] abbreviates: designed as: OFF switch for flavin mononucleotide, no ligand.
Where [2] appears, read: ligand present: flavin mononucleotide, designed as: OFF switch for flavin mononucleotide.
The mark [3] stands for this setting: designed as: ON switch for flavin mononucleotide, no ligand.
Setting [4] is: ligand present: flavin mononucleotide, designed as: ON switch for flavin mononucleotide.

For “GGUCCACAUGAGGAUCACCCAUGUCAGGAUAUACACGGCACAAUAAUAAGUGCCACCCGUAGAAGGGACGCUGG”, the “apparent Kd” value under setting [1] came to 14.8 nM and the “apparent Kd” value under setting [2] turned out to be 37.6 nM.

As for “ACCUCACAUGAGGAUCACCCAUGUUAGGAUAUAUAAUCGUCGGCCUAGGGCCGGAGAUAUAGAAGGAGCAUAAC”, the “apparent Kd” value runs as follows: under setting [1], 16.9 nM; under setting [2], 19.7 nM.

As to “GCAUGCAAGUAGAAGGACAGAUAUUUUGAUACUGUAGGAUAUGCAGAAUCAUAUCCACAUGAUAACAUGAGGAUCACCCAUGUA”, the “apparent Kd” value under setting [1] amounted to 11.6 nM and the “apparent Kd” value under setting [2] was 10 nM.

Regarding “AUUUAGUGCGAGAAGGCGUGGUCACAUGAGGAUCACCCAUGUCAGUACACGAGGAUAUCGAUCCGCUAUGUAAACCUAGGCGGC”, the “apparent Kd” value is, setting by setting: under setting [3], 101 nM; under setting [4], 6.89 nM.

On to “GGUUCGGGAGGAUAUGUUUUUUUUUACAUGAGGAUCACCCAUGUUUUUGUGUUUUUUUUCAUAGAAGGUUUGGGCC”, for which the “apparent Kd” value came to 39 nM under setting [1] and 39.3 nM under setting [2].

With “UUAAUGUGAGGAUAUCAGGUGUGCUAGCGUACUGGUACAUCUGAGAAGGCACAUGAGGAUCACCCAUGUUCCUU”, the “apparent Kd” value under setting [1] came to 16.4 nM and the “apparent Kd” value under setting [2] was found to be 55.3 nM.

On to “AGAAACUACGAGAAGGACAUAUGGUACUUCAGUUACAUGAGGAUCACCCAUGUAGGAUAUCGUAGUUUCAGGAUCGUGAGAUCA”, for which the “apparent Kd” value was 22 nM under setting [1] and 169 nM under setting [2].

On to “CUCUACAUAGGAUAUACAUGAGGAUCACCCAUGUAUGUUUCGACAUGCGUUUACCUCGGUAGAAGGAUGUAGUA”, for which the “apparent Kd” value by setting is: under setting [1], 68.2 nM; under setting [2], 185 nM.

For “CCGCAUAAGCAGGAUAUCGUAUCGGAUACGAUACGAGAAGGGUUUACAUGAGGAUCACCCAUGUUCCUUAGCGG”, the “apparent Kd” value is 29.7 nM under setting [1] and 48.1 nM under setting [2].

As for “UAGGACUACGUAGGAUAUGUAGUAGAUUACUACAUGAGGAUCACCCAUGUAAGCAUGUUAUUAGGACAGAAGGACGUGGUAAAU”, the “apparent Kd” value under setting [3] came out at 30.4 nM and the “apparent Kd” value under setting [4] amounted to 11.1 nM.

Turning to “UGAUCGAGAGAUCUUAGAUUCUGGUAGGAUAUACAUUAUGUUUGAAAUACAUGAGGAUCACCCAUGUAGAAGGACUAGAGUCUA”, the “apparent Kd” value under setting [1] is 6.71 nM and the “apparent Kd” value under setting [2] came out at 11.7 nM.

“GUGUUACAUGAGGAUCACCCAUGUUGUUGUAGAUAAGGAUAUAUGGGAACGAGAGAAAUAAUAGAAGGUAUUAGGC”: the “apparent Kd” value reads like this: under setting [3], 71.2 nM; under setting [4], 67.7 nM.

Take “GCACGGCAUGUAGGAUAUCGAGCUCAAAGAGCUCGAGAAGGACAUGAGGAUCACCCAUGUGCUCACAGACAGUGAGCGCUGUGC”: the “apparent Kd” value reads like this: under setting [1], 25.1 nM; under setting [2], 91.5 nM.

As for “CCUUAAAAGAUCCAAAAUUACAACAUGAGGAUCACCCAUGUGCAGGAUAUCGUGCCAGUGAUGUACGAGAAGGGCAGACUCUGC”, the “apparent Kd” value reads like this: under setting [1], 147 nM; under setting [2], 170 nM.

As for “CGCAUCUCCUCAAUUCCUUCACAUGAGGAUCACCCAUGUAGGGAGGAUAUGCAAGCCUAUUGGCGGCAGAAGGCCCUGCAAUGG”, the “apparent Kd” value worked out at 72.9 nM under setting [1] and 67.4 nM under setting [2].

As to “CGCCGACAUGAGGAUCACCCAUGUCACAUCUGGUCAGGAUAUGGUAUGAUUUGGCUAUUGCCAGAAGGGACCUCAG”, the “apparent Kd” value is, setting by setting: under setting [3], 48.9 nM; under setting [4], 28 nM.

Regarding “UGUUAUAGAGGAUAUGCGUGAAUAUAGAUUCAUGGAAAUUUACAUGAGGAUCACCCAUGUAGAAGGCUGUGAUU”, the “apparent Kd” value is, setting by setting: under setting [1], 14.4 nM; under setting [2], 15.3 nM.

Take “CCUUUGAAGAUCCUAGUUUUCGACAUGAGGAUCACCCAUGUGCAGGAUAUCGUGCCAGUGAUGUGCGAGAAGGGCAGUCUCUGC”: the “apparent Kd” value was found to be 110 nM under setting [1] and 112 nM under setting [2].

On to “GUACGCUCAGGAUAUCAAGGGCUGUACAUGAGGAUCACCCAUGUUAUCUUGGUGUCAGCGUGAGAAGGGAGGGAAA”, for which the “apparent Kd” value reads like this: under setting [1], 26 nM; under setting [2], 32.7 nM.

For the sequence “GCUCGAUGCGCUGAGAACAUGAGGAUCACCCAUGUAAAUGGUCAGGAUAUUUACGUGCUUUAUGUAGAGAAGGGACCAUCGAGC”, the “apparent Kd” value runs as follows: under setting [3], 110 nM; under setting [4], 27.3 nM.
